Published values collected from several papers.
Each line is one published result; the experiments were not run side by side.
Cell line: HepG2
Read-out: cell growth or viability

For `CC(=O)Nc1ccc(O)cc1`, the CC50 was greater than 1000 µM (ATP luminescence).
`CCOC(=O)c1c(C)ncn1CC(c1cn(C)c2ccc([N+](=O)[O-])cc12)c1cn(C)c2ccc([N+](=O)[O-])cc12` gave a CC50 of greater than 20 µM (MTS; 24 h).
The CC50 of `N=C(N)NCc1ccc(NC(=O)c2ccc(C(=O)Nc3ccc(C4=CCN(C(=N)N)CC4)cn3)cc2)cc1` is reported as 353 µM (MTS; 24 h).
The CC50 of `COc1ccc(NC(=O)N2CCCCN3C[C@H](c4ccc(C#Cc5ccccc5)cc4)[C@@H]3C2)cc1` is reported as 10 µM.
`N=C(N)NCc1ccc(NC(=O)c2ccc(C(=O)Nc3ccc(C4=CCN(C(=N)N)CC4)cc3)nc2)cc1` has a CC50 of greater than 117 µM (MTS; 24 h).
`O=C(c1ccc(Nc2ncc(Cl)c(-c3ccc(Cl)s3)n2)cc1)N1CCC(N2CCCC2)CC1` has a CC50 of 5.1 µM (44 h).
`Cc1cc(Nc2ccc(S(F)(F)(F)(F)F)cc2)n2ncnc2n1` has a CC50 of greater than 50 µM.
`C[C@@H]1[C@H](O)[C@@H](C)/C=C/C=C/C=C/C=C/C=C/C=C/C=C/[C@H](O[C@@H]2O[C@H](C)[C@@H](O)[C@H](N)[C@@H]2O)C[C@@H]2O[C@](O)(C[C@@H](O)C[C@@H](O)[C@H](O)CC[C@@H](O)C[C@@H](O)CC(=O)O[C@H]1C)C[C@H](O)[C@H]2C(=O)O` has a CC50 of 4.6 µM (MTS; 24 h).
`N=C(N)NCc1ccc(NC(=O)c2ccc(C(=O)Nc3ccc(C4=CCN(C(=N)N)CC4)cc3)cn2)cc1` gave a CC50 of 739 µM (MTS; 24 h).
`COC(=O)c1c(C)ncn1CC(c1c[nH]c2ccc(C)cc12)c1c[nH]c2ccc(C)cc12` gave a CC50 of greater than 20 µM (MTS; 24 h).
With `N=C(N)NCc1ccc(NC(=O)C23CCC(C(=O)Nc4ccc(C5=CCN(C(=N)N)CC5)cc4)(CC2)CC3)cc1` the CC50 was 253 µM (MTS; 24 h).
With `NCC(=O)CCC(=O)O` the CC50 was greater than 1000 µM (ATP luminescence).
`COc1ccc(NC(=O)N2CCCCN3[C@H](CN(C)S(C)(=O)=O)[C@H](c4ccc(C#Cc5ccccc5)cc4)[C@@H]3C2)cc1` gave a CC50 of greater than 40 µM.
`COC(=O)c1c(C)ncn1CC(c1c[nH]c2ccccc12)c1c[nH]c2ccccc12` gave a CC50 of greater than 20 µM (MTS; 24 h).
With `Cc1ccc(-c2nc(Nc3ccc(C(=O)N4CCC(N5CCCC5)CC4)cc3)ncc2Cl)s1` the CC50 was 9.3 µM (44 h).
The CC50 of `COc1cc(/C=C/C(=O)CC(=O)/C=C/c2ccc(O)c(OC)c2)ccc1O` is reported as roughly 42 µM (MTT; 24 h).
